# BasE inh = inhibitors of Acinetobacter baumannii siderophore enzyme BasE. purified BasE, fluorescence polarization binding displacement. inhibition, % (no concentration beside the values). hit rate 0.1% among 84,000; in the data active = inhibition above about 25%, passing the limit was not always enough;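 also: 0% = negative plate control signal and 100% = positive plate control signal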
# LANA-nucl inh = LANA-nucleosome interaction inhibition; FITC-LANA1-23 / chicken nucleosome fluorescence polarization; active compounds read low; z-score (concentration not given with the values); hit rate 0.3% among 51,000; AID 720717;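 active = both repeat wells score below -2 in polarization z-score versus plate sample wells, excluding overly bright wells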
#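 Test system: purified chicken nucleosomes with FITC-labelled LANA N-terminal peptide (1-23); Input: 240 nM purified chicken nucleosomes (480 nM peptide binding sites), final; Medium: TEN-BT buffer, pH 7.5; Timing: 10–45 min, room temperature; Technique: fluorescence polarization, 480 nm excitation, 535 nm parallel and perpendicular emission; Replication: duplicates.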
# Numbers without * were called inactive; · = not tested or not shown; ! = not active in a repeat. Only a selection was taken, and hits are over-represented in it overall.
SMILES,BasE inh,LANA-nucl inh
O=C(O)c1ccc(C2SCCCS2)cc1,1,·
NC(=O)c1ccsc1NC(=O)CSc1nc(-c2ccccc2)cs1,-1,·
CCOC(=O)C1=C(N)Oc2cc(C)oc(=O)c2C1c1ccccc1F (stereo unspecified),28*,-0.57
O=C(CNC(=O)c1ccc(Br)o1)Nc1ccc(Br)c(C(F)(F)F)c1,2,·
CCCOc1ccc(Cn2cnc3ccccc32)cc1,19,0.18
COc1cccc(C(=O)Nc2nc3cc4c(cc3s2)OCO4)c1,1,-1
Cc1cc(O)c(Cc2cc(Cl)c3cccnc3c2O)c(=O)o1,78*,·
COC(=O)c1ccc(OCC(=O)c2ccc[nH]2)cc1,0,·
CN1CCN(c2nc(C#N)c(C#N)nc2C(C#N)=C2Nc3ccccc3N2)CC1,1,-1.6
CN(C)c1ccc2nc3ccc(=[N+](C)C)cc-3sc2c1,·,-2.4*
O=C(CCc1c[nH]c2ccccc12)OCc1nnc(-c2ccccc2)o1,2,-2.1*
[S-]c1n[n+]2c(-c3ccccc3)cc(-c3ccccc3)nc2s1,-1,·
Cc1cccc(OCC(=O)NC2CCCC2)c1,29*,0.052
C/C(N)=C(/C#N)C(=O)CN1C(=O)NC(C)(c2ccc3c(c2)OCO3)C1=O (stereo unspecified),0,·
COc1ccc(C(=O)Nc2cc3c4c(c2)CCN4C(=O)CC3)c(OC)c1,1,-0.78
CN(CC(=O)Nc1ccc2c(c1)OCCCO2)Cc1ccc2c(c1)OCCO2,0,·
O=c1cc(CN2CCCc3ccccc32)nc2sccn12,12,-7.9*
O=C(O)C1Nc2c(I)cccc2C2C=CCC12 (stereo unspecified),47*,1.3
O=C(CCN1C(=O)/C(=C\c2ccco2)SC1=S)NN1CCOCC1,-1,2.3
CCN(CC)C(=O)NCc1ccccn1,3,-0.21
O=C(/C=C/c1ccc(O)c(O)c1)O[C@@H]1C[C@](O)(C(=O)O)C[C@@H](O)[C@H]1O,32*!,0.071
Cc1cccc(OCC(=O)N(Cc2ccco2)Cc2ccco2)c1,28*,0.49
O=C1/C(=C\C=C\c2ccco2)SC(=S)N1NS(=O)(=O)c1ccccc1,40*,-0.52
COc1cccc2c1C(=O)c1c(O)c3c(c(O)c1C2=O)C[C@@](O)(C(C)=O)C[C@@H]3OC1CC(N)C(O)C(C)O1 (stereo partly specified),15,-6*
CC(C)(C)c1ccccc1NS(C)(=O)=O,4,-0.45
SMILES,BasE inh,LANA-nucl inh
O=C1c2ccccc2C(=O)N1Cc1cc(=O)n2ccsc2n1,2,·
CC[C@@]1(O)C[C@H](O[C@H]2C[C@H](N(C)C)[C@H](O[C@H]3C[C@H](O)[C@H](O[C@H]4CCC(=O)[C@H](C)O4)[C@H](C)O3)[C@H](C)O2)c2c(cc3c(c2O)C(=O)c2c(O)cccc2C3=O)[C@H]1C(=O)OC,·,0.19
O=C(Cn1cnnn1)NC1CCCc2ccccc21 (stereo unspecified),2,·
CCCCC/C=C\C/C=C\CCCCCCCC(=O)O[C@@H](CO)COC(=O)CCCCCCCCCCCCCCCCC,-2,-0.1
CC(C)c1nc(NCc2ccccc2)c(C#N)c2c1CCCC2,2,0.065
COc1cc(C(=O)CSc2nccc(C)n2)cc(OC)c1OC,6,·
CCN(CC)Cc1c(O)ccc2c1O/C(=C\c1ccccc1Cl)C2=O,1,-3*
COc1ccc(-c2cc(C(=O)N3CCOCC3)c3c(-c4ccc(Cl)cc4)[nH]nc3n2)cc1,-6,1.9
Fc1ccc(-c2nc3n(n2)Cc2ccccc2-3)cc1,-2,1
O=C(N/N=C1/CCS(=O)(=O)c2ccc(F)cc21)c1ccccn1,-1,·
O=c1[nH]nc2c3c(cccc13)-c1ccccc1-2,-3,1.9
CCOc1ccc(-n2ccc3nc(C)c(C(=O)O)cc3c2=O)cc1,0,-0.58
CN1CC=C2C(C#N)=C(N)C(C#N)(C#N)C(CCc3ccccc3)C2C1 (stereo unspecified),22,-2.9*
CN(CCNC(=O)c1cc2c(s1)CS(=O)(=O)C2)C1CCCCC1,-1,2.6
O=C(O)c1cc(-c2ccc(O)c(O)c2)nc2n[nH]c(-c3ccc(F)cc3)c12,41*,-0.27
O=C(N/N=C1\CCS(=O)(=O)c2ccc(F)cc21)c1ccc(O)cc1,55*,·
Oc1ccc(C2SCCS2)cc1,53*,·
Cc1noc(C)c1C(=O)COC(=O)c1ccc(S(=O)(=O)N2CC(C)OC(C)C2)cc1 (stereo unspecified),3,·
N#Cc1ccccc1CNCc1cccs1,0,-2.1*
O=C(O)CC12CC3CC(C1)CC(CC(=O)O)(C3)C2,0,·
COc1ccc(N2CCN(C(=O)CSc3nnc4c(C)cc5cc6c(cc5n34)OCCO6)CC2)cc1,3,0.65
O=c1/c(=C\c2cccs2)sc2nc3ccccc3n12,3,-0.059
O=C(Cc1nc2ccccc2s1)c1ccc(O)cc1O,22,·
O=C1c2ccccc2C(=O)N1CSc1nnc(-c2cccs2)o1,1,·
COc1ccc(OCCn2cnc3ccccc32)cc1,26*,-0.2
SMILES,BasE inh,LANA-nucl inh
Cc1ccnc(SCC(=O)c2cccs2)n1,61*,·
CN(C)/C=C1\SC(=S)N(c2ccc(Br)cc2)C1=O,8,-8.9*
Cc1ccnc(SCC(=O)c2ccc(Br)cc2)n1,44*,-0.93
COc1cc(S(=O)(=O)N2CCNCC2)ccc1-n1cnnn1,2,0.13
CC(=O)N1CC=C2C(C#N)=C(N)C(C#N)(C#N)C(Cc3ccccc3)C2C1 (stereo unspecified),0,-0.78
O=C(CSc1nncc(=O)[nH]1)Nc1cccc(Cl)c1,1,-0.11
CCCCNC(=O)NC1C2CC3CC(C2)CC1C3 (stereo unspecified),26*,0.8
N#CC1=C(N)C(C#N)(C#N)C(c2ccc(OC(F)F)cc2)C=C1C1CC1 (stereo unspecified),0,·
O=C(CSc1n[nH]c(=O)[nH]c1=O)Nc1ccc(Br)cc1Br,-1,·
N#CC1=C2SCN(Cc3ccccc3)CN2C(=O)CC1c1cccs1 (stereo unspecified),-1,-0.44
CC1=C(C(=O)OC(C)C)C(c2ccccc2F)C(C#N)=C(N)O1 (stereo unspecified),-3,-0.17
O=C(Cc1csc2nc(-c3ccc(Cl)cc3)cn12)N1CCN(c2ccccc2)CC1,2,-0.81
O=C(O)CCc1ccc(-c2ccc(F)cc2)n1CCC(=O)O,2,-2.1*
CCC1SC(CC)C(=O)N(CC(=O)Nc2ccc(F)cc2F)C1=O (stereo unspecified),1,-0.87
CCN(CC)CCSc1nc2ccc(OC)cc2[nH]1,4,0.34
COCCn1c(SCC(=O)NCc2ccc3c(c2)OCO3)nnc1-c1c[nH]c2ccccc12,0,-2.2*
NC(=O)Cn1c2[n+](c3ccccc31)CC(O)CS2 (stereo unspecified),0,-2.4*
O=C(Nc1cccc(-c2nn[nH]n2)c1)c1ccc(Br)o1,3,-2.1*
CN1c2ccccc2C(=O)/C(=N\Nc2ccccc2Cl)S1(=O)=O,-1,-2.4*
CC(C)n1ncc2c(C(=O)OCc3ccc(C#N)cc3)cc(-c3ccccc3)nc21,-2,·
CC(C)CCNC(=O)C1CCCN(S(=O)(=O)N2CCC3(CC2)OCCO3)C1 (stereo unspecified),2,-2.2*
COc1ccc2[nH]cc(-c3csc(N)n3)c2c1,-9,0.46
O=S(=O)(N/N=C/c1ccccc1)c1ccccc1,2,-0.53
Cc1ccc(C(=O)CSc2nnc(-c3cccc(C)c3)o2)cc1,2,-0.59
O=C(NCCCO)Nc1ccc2nc(-c3ccco3)c(-c3ccco3)nc2c1,23,-3*
NS(=O)(=O)c1ccc(N2CCOCC2)c(C(=O)O)c1,1,·
Cn1cccc1/C=C1/SC(=S)N(c2ccc(C(=O)O)cc2)C1=O,-37,-0.2
Clc1ccc2c(c1)NNc1nncn1-2,3,-0.2

# Compound activity (PubChem BioAssay)
